Assay outcomes deposited in PubChem by Johns Hopkins Ion Channel Center.
TRPC4 potent = allosteric potentiators of mouse TRPC4 channel; HEK293 TRPC4beta/mu-opioid, DAMGO EC20, Fluo-4 Ca2+ flux; hits give high values; B-score at 10 µM; 0.42% of 310,000 active;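 active = B-score of calcium response area above 5 SD of library B-scores, with initial fluorescence ratio within 5 SD of library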;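 note: B-score of integrated fluorescence ratio over time as area under calcium response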
Kir21 inh = blocks the mouse Kir2.1 inward-rectifier potassium channel. HEK293-Kir2.1, FluxOR thallium flux fluorescence; hits give low values. B-score at 10 µM. 0.85% of 310,000 active. AID 1672;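 active = fluorescence ratio B-score at or below minus 3 SD of library scores, with starting-brightness B-score within 2 SD, cut at about -4.2 in these data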;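 note: channel flux triggered by added potassium and thallium sulfate stimulus; B-score of peak minus minimum fluorescence over baseline after thallium stimulus; more negative B-score means stronger Kir2.1 block with less thallium influx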
TRPC6 inhibitor = mouse TRPC6 channel inhibition; Q61143; HEK293-TRPC6, membrane potential dye, ACh-evoked depolarization; hits give low values; B-score at 10 µM; 1.1% of 310,000 active;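 active = B-score under library mean minus 3 SD, initial fluorescence not abnormally high, positive integrated signal ratio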;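 note: B-score derived from integrated fluorescence ratio over the kinetic read; more negative B-score means stronger inhibition of depolarization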
TRPC6 act = mouse TRPC6 channel activation. Q61143. HEK293-TRPC6 membrane potential dye fluorescence; hits give high values. B-score at 10 µM. 0.13% of 310,000 active. AID 2550;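 active = B-score of the integrated fluorescence ratio above library mean plus 3 SD, and starting fluorescence ratio within library mean plus 5 SD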;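 note: higher score means more depolarization so channel activation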
TRPC4 act = activators of mouse TRPC4 channel; Q9QUQ5; HEK293 TRPC4beta/mu-opioid, Fluo4 calcium fluorescence; hits give high values; B-score at 10 µM; 0.49% of 310,000 active;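 active = B-score above 5 SD of library B-scores, and initial fluorescence ratio not above library mean plus 5 SD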;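 note: positive B-score marks a calcium rise read as TRPC4 activation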
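system = HEK293 cells stably co-expressing mouse TRPC4beta and mu-opioid receptor | schedule = Fluo4 dye loading 45 min at room temperature, 110 s recording | measure = B-scored integrated calcium fluorescence ratio | signal = Fluo4 calcium-sensitive dye fluorescence, kinetic, 1 Hz baseline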
TRPC4 block = inhibitors of mouse TRPC4 channel. Q9QUQ5. HEK293 TRPC4beta/mu-opioid, DAMGO-evoked Fluo4 calcium flux; hits give low values. B-score at 10 µM. 0.39% of 300,000 active;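 active = B-score over 3 SD under the library average, no early fluorescence shift, positive overall ratio signal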
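Signal: kinetic Fluo4 fluorescence imaging of calcium influx. Material: stable TRPC4beta/mu-opioid receptor HEK293 cells. Probe or stimulus: DAMGO in two steps, submaximal then maximal.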
An asterisk follows results filed as active; i = inactive. Compounds with a hit are over-represented: about 2.9% of the library has one in this group of screens.

SMILES	TRPC4 potent	Kir21 inh	TRPC6 inhibitor	TRPC6 act	TRPC4 act	TRPC4 block
Cc1ccc2c(CN(C)Cc3cccc(Cl)c3)cc(=O)oc2c1C	11*	0.04	i	i	i	i
O=S(=O)(Nc1ccc(F)cc1)c1ccc(NS(=O)(=O)c2cccs2)cc1	11*	0.68	i	i	i	i
CCOC(=O)C1(CCOc2ccccc2)CCN(Cc2cc(OC)ccc2OC)CC1	i	-0.18	i	i	98*	i
CCCc1ccc2oc(C(=O)NCCN3CCCC(C(N)=O)C3)c(C)c2c1 (configuration not stated)	13*	-1.3	i	i	i	i
O=C(c1ccc(OC2CCN(Cc3cccc(F)c3)CC2)cc1)N1CCCCC1	i	-2	i	i	i	i
O=S(=O)(c1ccccc1Cl)N1CCC(Cc2ccccc2)CC1	20*	-0.25	i	i	i	i
COCCNC(=O)/C(C#N)=C/c1c(N2CCN(C)CC2)nc2c(C)cccn2c1=O	i	0	i	i	i	i
Cc1cccc(CC(=O)NCCN2CCCCC2)c1	i	1.4	i	i	i	i
Cc1cc(C)c(C)c(OCCOCCNCc2ccccc2)c1	i	-9.1*	i	i	i	i
O=C(c1ccc(Br)cc1)N1CCN(c2ncccn2)CC1	i	1.2	i	i	i	i
COc1ccc(-c2nn(-c3ccccc3)cc2C(=O)N2c3ccc(C)cc3C3CN(C)CCC32)cc1 (configuration not stated)	15*	-0.71	i	i	i	i
Cc1ccccc1CSCCNC(=O)COc1ccc(Cl)cc1	i	-3.1	i	i	i	i
CN(CCNC(=O)c1cn(C)c2ccc(S(=O)(=O)N3CCCC3)cc2c1=O)CCc1ccccc1	i	0.04	i	i	i	i
CCn1c(SCC(=O)N/N=C/c2cccs2)nc2ccccc21	i	-4.8*	i	i	i	i
CCn1c(SCc2nc(-c3ccc(Cl)cc3)no2)nnc1-c1ccco1	i	-4.7*	i	i	i	i
CCC(C(=O)Nc1ccccc1-c1ccccc1)c1ccccc1 (configuration not stated)	i	-4.9*	i	i	i	i
COC(=O)[C@@]1(Cc2ccc(F)cc2)[C@H]2c3cc(C(=O)N(C)C)n(CCc4ccccn4)c3C[C@H]2CN1C(=O)c1ccccc1	i	1	i	i	143*	i
Cc1ccc(NC(=O)C2CCCCC2)c(O)c1	i	1.6	i	i	i	i
CCOC(=O)COc1cc(-n2c(=S)[nH]c3ccccc3c2=O)c(Cl)cc1Cl	31*	-1	i	i	i	i
CC1=C(C)CC(C(=O)Nc2ccc(C(=O)N3CCOCC3)cc2)C(C(=O)O)C1 (configuration not stated)	i	-0.77	i	i	i	i
COc1ccc(C(CCNC(C)c2ccccc2)c2ccc(F)cc2)cc1 (configuration not stated)	i	-7.5*	i	i	i	i
C=CCN1C(=O)C(Cc2ccc(Br)cc2)S/C1=N\N=C\c1ccco1 (configuration not stated)	i	-1.8	i	i	i	i
C=CCNC(=O)c1cc2c(=O)n3cc(C)ccc3nc2nc1NCC1CCCO1 (configuration not stated)	i	1.4	-5.9*	i	i	i
COc1cc(/C=C(/C(=O)c2cccs2)c2nc3ccccc3[nH]2)ccc1O	i	-4.4*	i	i	i	i
O=C(Nc1ccc(Cl)cc1)c1ccc2nsnc2c1	i	0.5	i	i	i	i
COc1ccc(CCNC(=O)COC(=O)C23CC4CC(CC(Br)(C4)C2)C3)cc1	i	-2	i	i	i	i
O=[N+]([O-])c1ccc(S(=O)(=O)NCCCc2ccccc2)cc1	57*	0.29	i	i	i	i
